hERG protect – compounds protecting human hERG from proarrhythmic drug block; activation (rescue from dofetilide block), less the hit threshold, % at 10 µM; CHO-hERG, FluxOR thallium flux, dofetilide IC70 present; Q12809; hit rate 0.51% among 310,000;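 active means activation above the mean of controls blocked by dofetilide plus 5 SD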;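 further: thallium influx through hERG after potassium depolarization seen as dye fluorescence rise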
KCNQ1 act – potentiates or activates the human KCNQ1 potassium channel | P51787 | CHO-K1 KCNQ1, thallium flux FluxOR fluorescence; hits give high values | B-score at 10 µM | hit rate 0.35% among 310,000 | AID 2648;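 active means fluorescence ratio B-score, a plate-corrected score, at least three library SD, with initial intensity B-score within 5 SD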
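Assay system: CHO-K1 cells stably expressing KCNQ1. Medium: assay buffer for compound exposure, DMSO matched across wells. Timing: 37 °C overnight plating, 90-min dark dye load, 20-min compound pretreatment. Signal: kinetic FluxOR fluorescence, 10 s baseline plus 110 s post-stimulus.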
Mot1-301 SUMO – SUMOylation pathway inhibition by Mot1-301 growth rescue; S. cerevisiae Mot1-301 growth rescue, ATP luminescence, 38.5C; percent above DMSO median, 100 means doubled; growth rescue, % at 18.8 µM; hit rate 1% among 320,000;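 active means every valid replicate shows activation above 250% relative to neutral control wells; inactive means the rest, any valid replicate at or below 250%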
KCC2 mod – modulators of human KCC2 chloride dependent transport; Q9H2X9; KCC2 cells, thallium flux FluoZin-2 fluorescence; B-score of Tl+ flux slope (higher = more flux/activation; lower = inhibition) at 10 µM; hit rate 2.2% among 190,000; AID 1456;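 active means thallium flux slope and its plate-corrected score both differing from the plate sample mean at a set confidence after two filtering rounds, in either direction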;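 further: slope of fluorescence scaled to starting intensity during 10 to 20 s after thallium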
Target sequence (Q9H2X9 whole entry, looked up): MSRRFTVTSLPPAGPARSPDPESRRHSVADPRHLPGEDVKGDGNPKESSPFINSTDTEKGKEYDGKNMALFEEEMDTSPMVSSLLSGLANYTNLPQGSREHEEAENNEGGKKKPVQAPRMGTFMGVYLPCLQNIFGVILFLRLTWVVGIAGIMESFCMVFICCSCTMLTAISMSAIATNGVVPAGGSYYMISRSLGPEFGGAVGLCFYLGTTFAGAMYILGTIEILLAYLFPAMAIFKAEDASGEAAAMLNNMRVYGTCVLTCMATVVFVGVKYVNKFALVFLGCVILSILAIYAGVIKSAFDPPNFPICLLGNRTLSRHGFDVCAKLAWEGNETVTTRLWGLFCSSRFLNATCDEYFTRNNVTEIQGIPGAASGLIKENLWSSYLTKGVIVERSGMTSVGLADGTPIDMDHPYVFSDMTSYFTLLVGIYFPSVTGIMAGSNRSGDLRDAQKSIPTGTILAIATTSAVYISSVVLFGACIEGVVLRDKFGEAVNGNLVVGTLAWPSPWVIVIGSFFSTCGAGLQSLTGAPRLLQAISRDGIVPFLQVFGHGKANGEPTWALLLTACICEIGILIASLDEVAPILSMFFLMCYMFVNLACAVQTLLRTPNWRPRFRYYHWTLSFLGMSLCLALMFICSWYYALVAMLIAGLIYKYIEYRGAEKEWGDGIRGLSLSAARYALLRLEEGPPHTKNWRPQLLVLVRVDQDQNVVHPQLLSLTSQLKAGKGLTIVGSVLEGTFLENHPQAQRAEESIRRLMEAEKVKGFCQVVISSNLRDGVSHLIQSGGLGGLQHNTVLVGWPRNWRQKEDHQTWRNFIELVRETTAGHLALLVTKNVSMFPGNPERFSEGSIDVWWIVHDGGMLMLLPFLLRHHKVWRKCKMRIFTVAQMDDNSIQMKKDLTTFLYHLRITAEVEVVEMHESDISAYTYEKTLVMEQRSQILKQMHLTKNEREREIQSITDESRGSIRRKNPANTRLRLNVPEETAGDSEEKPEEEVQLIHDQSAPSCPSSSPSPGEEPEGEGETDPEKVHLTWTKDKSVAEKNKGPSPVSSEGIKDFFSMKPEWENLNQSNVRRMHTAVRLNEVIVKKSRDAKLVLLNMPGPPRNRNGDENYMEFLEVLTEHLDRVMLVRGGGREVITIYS
KCNQ1 inh – inhibitors of human KCNQ1 potassium channel. P51787. CHO-K1 KCNQ1, FluxOR thallium flux fluorescence; hits give high values. B-score at 10 µM. hit rate 1.3% among 310,000;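 active means compounds whose thallium flux B-score, printed positive for inhibition, exceeds three library SD while starting fluorescence stays within three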;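 further: channel opened by potassium depolarization with thallium stimulus after 20 min compound exposure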
AI-2 QS mod – modulators of Vibrio harveyi AI-2 quorum sensing system; AID 2094; hit rate 0.4% among 300,000; Vibrio harveyi JMH597 AI-2 luminescence/OD600 ratio, 9 h; hits give low values; strain lacks LuxN and CqsS sensors; 0 = neutral-control median; activity change, % at 7.5 µM; in the data active means activity change below about -75%, passing the limit was not always enough;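 further: luminescence divided by OD600 gain over 9 h not by final OD600 alone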
Yeast Mot1 SUMO – SUMO pathway inhibitors in yeast Mot1-301 growth; shares compounds with Mot1-301 SUMO; growth activity, percent, % at 42 µM; S. cerevisiae Mot1-301 galactose growth, ATP luminescence, 24 h; -100 = growth of slx-deleted rescue strain; 2,300 tested, under 10 active; AID 493004;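 active means Signal drops as the depositor expects, and the fitted half-maximal dose is no more than ten times the top valid tested dose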;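 further: more negative values mean stronger growth rescue toward the control strain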
Hits are given with their value. Most compounds without a hit are left out; they make up all but 4.2% or so of the library.

What do the screens show for `OCC[C@@H]1C[C@H](O)[C@@H](O)[C@]2(CCc3ccccc3CO2)O1`?
hERG protect: inactive; KCNQ1 act: inactive; Mot1-301 SUMO: 751; KCNQ1 inh: inactive; AI-2 QS mod: inactive; Yeast Mot1 SUMO: inactive

How did COc1ccccc1NC(=O)CCCN1C(=O)C(c2ccccc2)Oc2cccnc21 (stereo not given) do in these assays?
hERG protect: inactive; KCNQ1 act: inactive; Mot1-301 SUMO: inactive; KCNQ1 inh: inactive; AI-2 QS mod: inactive

Results for COc1ccc(S(=O)(=O)N(CCc2ccccc2)CC(N)=O)cc1 ?
hERG protect: inactive; KCNQ1 act: inactive; Mot1-301 SUMO: inactive; KCC2 mod: inactive; KCNQ1 inh: inactive; AI-2 QS mod: inactive

How did N=c1ncn(CC(O)CO)c2nc(N3CCOCC3)[nH]c12 (stereo not given) do in these assays?
hERG protect: inactive; KCNQ1 act: inactive; Mot1-301 SUMO: 457; KCC2 mod: inactive; KCNQ1 inh: inactive; AI-2 QS mod: inactive; Yeast Mot1 SUMO: inactive

What do the screens show for `CCOC(=O)c1oc2cc(OC(C)=O)ccc2c(=O)c1-c1ccc(OC)c(OC)c1`?
hERG protect: inactive; KCNQ1 act: inactive; Mot1-301 SUMO: 510; KCC2 mod: inactive; KCNQ1 inh: inactive; AI-2 QS mod: inactive; Yeast Mot1 SUMO: inactive

How did O=C(N/N=C/c1ccc(O)cc1)c1ccc(COc2cc(Cl)ccc2Cl)o1 do in these assays?
hERG protect: inactive; KCNQ1 act: inactive; Mot1-301 SUMO: inactive; KCC2 mod: inactive; KCNQ1 inh: inactive; AI-2 QS mod: inactive

What do the screens show for `CCn1nnc2cc(C(=O)Nc3cc(Cl)ccc3C)ccc21`?
Mot1-301 SUMO: inactive

How did CCOc1c(Cl)cc(CNCC(O)c2ccccc2)cc1OC (stereo not given) do in these assays?
hERG protect: inactive; KCNQ1 act: inactive; Mot1-301 SUMO: 614; KCC2 mod: inactive; KCNQ1 inh: inactive; AI-2 QS mod: inactive; Yeast Mot1 SUMO: inactive

How did COC(=O)CN1C(=O)c2cccc3cccc1c23 do in these assays?
hERG protect: inactive; KCNQ1 act: inactive; Mot1-301 SUMO: 798; KCNQ1 inh: inactive; AI-2 QS mod: inactive; Yeast Mot1 SUMO: inactive

Results for CC(O/N=C(\N)c1ccccc1)C(=O)Nc1cccc(C(F)(F)F)c1 (stereo not given) ?
Mot1-301 SUMO: inactive

How did Cc1cc(C)n(CCCNC(=O)CN(C)S(=O)(=O)c2ccc(Cl)cc2)n1 do in these assays?
hERG protect: inactive; KCNQ1 act: inactive; Mot1-301 SUMO: 817; KCNQ1 inh: inactive; AI-2 QS mod: inactive; Yeast Mot1 SUMO: inactive

Results for Cc1ccc(/C=C2\C(=N)N3N=C(CC(=O)N4CCOCC4)SC3=NC2=O)o1 ?
hERG protect: inactive; KCNQ1 act: inactive; Mot1-301 SUMO: inactive; KCNQ1 inh: inactive; AI-2 QS mod: inactive

Results for CCOC(=O)NC1(Nc2ccc(C)cc2)Oc2ccccc2O1 ?
hERG protect: inactive; KCNQ1 act: inactive; Mot1-301 SUMO: 445; KCC2 mod: inactive; KCNQ1 inh: inactive; AI-2 QS mod: inactive; Yeast Mot1 SUMO: inactive

Results for CCOC(=O)C1=C(C)NC(C)=C(C(=O)OCC)C1C(=O)OC1CCOC1=O (stereo not given) ?
hERG protect: inactive; KCNQ1 act: inactive; Mot1-301 SUMO: 463; KCC2 mod: inactive; KCNQ1 inh: inactive; AI-2 QS mod: inactive; Yeast Mot1 SUMO: inactive

What do the screens show for `CC1CN(C(=O)c2cc([N+](=O)[O-])cc([N+](=O)[O-])c2)CC(C)O1` (stereo not given)?
hERG protect: inactive; KCNQ1 act: inactive; Mot1-301 SUMO: active; KCC2 mod: inactive; KCNQ1 inh: inactive; AI-2 QS mod: inactive; Yeast Mot1 SUMO: inactive

Results for CCc1ccc2[nH]c(=O)c(C(c3nnnn3Cc3ccc(OC)cc3)N3CCOCC3)cc2c1 (stereo not given) ?
hERG protect: inactive; KCNQ1 act: inactive; KCC2 mod: inactive; KCNQ1 inh: inactive; AI-2 QS mod: inactive

What do the screens show for `CC(C)CC(=O)Nc1ccc(N2CCOCC2)cc1`?
hERG protect: inactive; KCNQ1 act: inactive; Mot1-301 SUMO: inactive; KCC2 mod: inactive; KCNQ1 inh: inactive; AI-2 QS mod: inactive

What do the screens show for `CCOCCCNCC(O)c1ccccc1` (stereo not given)?
hERG protect: inactive; KCNQ1 act: inactive; Mot1-301 SUMO: inactive; KCC2 mod: inactive; KCNQ1 inh: inactive; AI-2 QS mod: inactive

Results for Cc1ccc(S(=O)(=O)N2CCN(C(=O)CSc3nc(N)cc(=O)[nH]3)CC2)c(C)c1 ?
hERG protect: inactive; KCNQ1 act: inactive; Mot1-301 SUMO: 482; KCC2 mod: inactive; KCNQ1 inh: inactive; AI-2 QS mod: inactive; Yeast Mot1 SUMO: inactive

Results for Cc1ccc(OCC(=O)NN2C(=O)c3ccccc3C2=O)c(C)c1 ?
hERG protect: inactive; KCNQ1 act: inactive; Mot1-301 SUMO: 436.2; KCNQ1 inh: inactive; AI-2 QS mod: inactive; Yeast Mot1 SUMO: inactive

What do the screens show for `CCc1ccc2[nH]c(=O)c(C(c3nnnn3Cc3ccccc3)N3CCOCC3)cc2c1` (stereo not given)?
hERG protect: inactive; KCNQ1 act: inactive; Mot1-301 SUMO: 478.3; KCC2 mod: inactive; KCNQ1 inh: inactive; AI-2 QS mod: inactive; Yeast Mot1 SUMO: inactive

How did O=C(c1cc(N2C(=O)C3C4CCC(C4)C3C2=O)ccc1Cl)N1CCCCCC1 (stereo not given) do in these assays?
hERG protect: inactive; KCNQ1 act: inactive; Mot1-301 SUMO: 361; KCC2 mod: inactive; KCNQ1 inh: inactive; AI-2 QS mod: inactive; Yeast Mot1 SUMO: inactive

What do the screens show for `Cc1ccc(NC(=O)CN(C)C(=O)CSc2nccn2C)cc1`?
Mot1-301 SUMO: inactive

Results for Oc1ccccc1-c1cc(C(F)(F)C(F)F)nc(-c2ccccc2)n1 ?
hERG protect: inactive; KCNQ1 act: inactive; Mot1-301 SUMO: inactive; KCC2 mod: inactive; KCNQ1 inh: inactive; AI-2 QS mod: inactive

How did COc1ccc(C)cc1N(CC(=O)NCCN1CCOCC1)S(=O)(=O)c1ccccc1 do in these assays?
hERG protect: inactive; KCNQ1 act: inactive; Mot1-301 SUMO: inactive; KCNQ1 inh: inactive; AI-2 QS mod: inactive

Results for C/C(=N\Nc1ccccn1)c1ccc(S(=O)(=O)NCc2ccco2)cc1 ?
hERG protect: inactive; KCNQ1 act: inactive; Mot1-301 SUMO: inactive; KCC2 mod: inactive; KCNQ1 inh: inactive; AI-2 QS mod: inactive

How did COc1ccc(CCNC(=O)CC2C(=O)NCCN2CC(C)(C)C)cc1 (stereo not given) do in these assays?
hERG protect: inactive; KCNQ1 act: inactive; Mot1-301 SUMO: 770; KCC2 mod: inactive; KCNQ1 inh: inactive; AI-2 QS mod: inactive; Yeast Mot1 SUMO: inactive

How did COCc1[nH]nc2c1C(c1ccccc1OC)C(C#N)=C(N)O2 (stereo not given) do in these assays?
hERG protect: inactive; KCNQ1 act: inactive; Mot1-301 SUMO: inactive; KCNQ1 inh: inactive; AI-2 QS mod: inactive
